For 27 compounds, Ki results are on record in ChEMBL document CHEMBL2074359, “Structural requirements for determining the substrate affinity of peptide transporters PEPT1 and PEPT2” (Pflugers Arch, 2000).

Molecules are shown by their SMILES. Peptide text beside a SMILES is read from it.

As a reminder, the Ki is the equilibrium dissociation constant of an inhibitor or competing ligand from its target. Low values mean tighter binding, high ones weaker binding.

The target of experiment [1] is T1, Solute carrier family 15 member 2 (Rattus norvegicus, UniProt Q63424).
T1 sequence (Q63424 whole entry): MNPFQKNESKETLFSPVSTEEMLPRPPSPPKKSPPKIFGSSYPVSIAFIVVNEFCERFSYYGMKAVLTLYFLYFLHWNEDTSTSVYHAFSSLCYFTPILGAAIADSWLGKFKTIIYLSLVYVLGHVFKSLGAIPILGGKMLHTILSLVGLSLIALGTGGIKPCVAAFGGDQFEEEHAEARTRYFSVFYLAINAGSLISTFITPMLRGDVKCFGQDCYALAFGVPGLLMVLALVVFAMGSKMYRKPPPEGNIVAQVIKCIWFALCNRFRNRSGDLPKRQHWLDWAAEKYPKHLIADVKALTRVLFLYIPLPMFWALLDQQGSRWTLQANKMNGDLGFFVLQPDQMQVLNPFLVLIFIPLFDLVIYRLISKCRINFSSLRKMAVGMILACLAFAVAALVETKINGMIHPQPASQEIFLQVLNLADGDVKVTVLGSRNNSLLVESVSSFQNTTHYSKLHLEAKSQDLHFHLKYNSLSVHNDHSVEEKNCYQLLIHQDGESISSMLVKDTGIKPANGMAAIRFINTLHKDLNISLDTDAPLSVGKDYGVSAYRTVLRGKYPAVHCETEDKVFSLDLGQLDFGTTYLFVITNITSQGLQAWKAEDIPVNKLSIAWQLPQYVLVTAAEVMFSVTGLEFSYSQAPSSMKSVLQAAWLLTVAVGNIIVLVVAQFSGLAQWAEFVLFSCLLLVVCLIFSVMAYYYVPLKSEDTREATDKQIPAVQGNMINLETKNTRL
Nature of the experiment: TP_TRANSPORTER: inhibition of Gly-Sar uptake in PEPT2-expressing LLC-PK1 cells. In kind it is functional, cell-based. Summed up: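 LLC-PK1 cells stably carrying rat PEPT2 cDNA, grown 6 days in DMEM with 10% FBS. Monolayers were incubated 15 min at 37°C with [14C]glycylsarcosine (20 µM, pH 6.0) alone or with inhibitor, mostly 1–10000 µM. Uptake was normalized to Bradford protein, with control as 100%. IC50 came from nonlinear regression and Ki from Cheng–Prusoff. Two monolayers per concentration, four for control.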

Experiment [2] deals with T2, Solute carrier family 15 member 1 (Rattus norvegicus, UniProt P51574).
T2 sequence (P51574 whole entry): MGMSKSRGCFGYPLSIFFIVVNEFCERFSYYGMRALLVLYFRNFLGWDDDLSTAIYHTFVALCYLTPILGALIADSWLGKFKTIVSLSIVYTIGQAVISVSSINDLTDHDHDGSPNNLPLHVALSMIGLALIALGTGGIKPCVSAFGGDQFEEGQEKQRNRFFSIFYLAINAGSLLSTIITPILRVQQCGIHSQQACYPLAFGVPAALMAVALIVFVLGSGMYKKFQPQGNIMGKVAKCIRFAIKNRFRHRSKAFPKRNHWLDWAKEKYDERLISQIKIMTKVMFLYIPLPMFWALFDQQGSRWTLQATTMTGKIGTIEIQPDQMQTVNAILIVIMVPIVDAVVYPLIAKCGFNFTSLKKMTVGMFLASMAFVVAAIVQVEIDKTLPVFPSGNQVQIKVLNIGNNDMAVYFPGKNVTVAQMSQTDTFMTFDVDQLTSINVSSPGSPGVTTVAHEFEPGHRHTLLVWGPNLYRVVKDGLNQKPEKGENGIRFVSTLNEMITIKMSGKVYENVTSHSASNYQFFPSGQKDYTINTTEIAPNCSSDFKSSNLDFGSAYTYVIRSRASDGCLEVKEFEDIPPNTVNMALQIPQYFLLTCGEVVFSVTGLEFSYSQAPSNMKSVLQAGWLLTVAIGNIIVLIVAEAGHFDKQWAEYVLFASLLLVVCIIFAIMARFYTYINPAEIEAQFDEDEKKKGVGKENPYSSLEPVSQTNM
Description: TP_TRANSPORTER: inhibition of Gly-Sar uptake in PEPT1-expressing LLC-PK1 cells. The class given is functional, cell-based. Summed up:
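LLC-PK1 cells stably carrying rat PEPT1 cDNA, grown 6 days in DMEM with 10% FBS. Monolayers were incubated 15 min at 37°C with [14C]glycylsarcosine (20 µM, pH 6.0) alone or with inhibitor, mostly 10–20000 µM. Uptake was normalized to Bradford protein, with control as 100%. IC50 came from nonlinear regression and Ki from Cheng–Prusoff. Two monolayers per concentration, four for control.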

For `NCCCCCCCC(=O)O`, the results for the Ki in experiment [1] and in experiment [2] were 7900 µM and 4400 µM, respectively.

With `N[C@@H](CC(=O)NCC(=O)O)C(=O)O`, the Ki in experiment [1] was 28000 µM; in experiment [2], above 50000 µM.

For the compound `CNCC(=O)NCC(=O)O`, the Ki in experiment [1] came out at 2200 µM; in experiment [2], 13000 µM.

On to `NCCCC[C@H](NC(=O)[C@@H](N)CCCCN)C(=O)O`, for which the Ki in experiment [1] came to 96 µM; in experiment [2], 8000 µM.

As for `CC(C)C[C@H](NC(=O)CN)C(=O)O`, the inhibitory constant (Ki) in experiment [1] came to 6 µM; in experiment [2], 110 µM.

For `C[C@H](N)C(=O)Nc1ccc([N+](=O)[O-])cc1`, the Ki in experiment [1] is 29 µM; in experiment [2], 61 µM.

Take `N[C@@H](CC(=O)O)C(=O)N[C@@H](CC(=O)O)C(=O)O` (H-Asp-Asp-OH): the Ki in experiment [1] stood at 150 µM; in experiment [2], 990 µM.

Take `N[C@@H](CC(=O)O)C(=O)NCC(=O)O` (H-Asp-Gly-OH): the Ki in experiment [1] was 46 µM; in experiment [2] it was 830 µM.

For `NCC(=O)N[C@@H](CC(N)=O)C(=O)O` (H-Gly-Asn-OH), the values for the Ki in experiment [1] and in experiment [2] were 22 µM and 270 µM, respectively.

Turning to `NCC(=O)N[C@@H](CC(=O)O)C(=O)O` (H-Gly-Asp-OH), the Ki in experiment [1] came to 60 µM; in experiment [2], 300 µM.

Take `NCC(=O)NCC(=O)O` (H-Gly-Gly-OH): the Ki is 42 µM in experiment [1] and 860 µM in experiment [2].

Turning to `NCC(=O)NCC(=O)N[C@@H](Cc1ccccc1)C(=O)O` (H-Gly-Gly-Phe-OH), the results for the Ki in experiment [1] and in experiment [2] were 29 µM and 610 µM, respectively.

As to `NCC(=O)N[C@@H](Cc1c[nH]cn1)C(=O)O` (H-Gly-His-OH), the Ki came out at 39 µM in experiment [1] and 1400 µM in experiment [2].

As for `CC(C)C[C@H](NC(=O)CN)C(=O)N[C@@H](Cc1ccc(O)cc1)C(=O)O` (H-Gly-Leu-Tyr-OH), the Ki in experiment [1] was determined as 8 µM; in experiment [2], 190 µM.

As to `NCCCC[C@H](NC(=O)CN)C(=O)O` (H-Gly-Lys-OH), the figures for the Ki in experiment [1] and in experiment [2] were 210 µM and 2200 µM, respectively.

Regarding `NCC(=O)N[C@@H](Cc1ccccc1)C(=O)O` (H-Gly-Phe-OH), the Ki in experiment [1] is 8 µM; in experiment [2], 170 µM.

As for `NCC(=O)N[C@@H](Cc1c[nH]c2ccccc12)C(=O)O` (H-Gly-Trp-OH), the Ki came to 7 µM in experiment [1] and 1400 µM in experiment [2].

In the case of `NCC(=O)N[C@@H](Cc1ccc(O)cc1)C(=O)O` (H-Gly-Tyr-OH), the Ki in experiment [1] was 14 µM; in experiment [2], 210 µM.

Turning to `NCCCC[C@H](N)C(=O)NCC(=O)O` (H-Lys-Gly-OH), the results for the Ki in experiment [1] and in experiment [2] were 21 µM and 910 µM, respectively.

Turning to `CSCC[C@H](N)C(=O)N[C@@H](C)C(=O)O` (H-Met-Ala-OH), the Ki in experiment [1] was found to be 17 µM; in experiment [2], 150 µM.

As to `N[C@@H](Cc1ccccc1)C(=O)NCC(=O)O` (H-Phe-Gly-OH), the values for the Ki in experiment [1] and in experiment [2] were 7 µM and 220 µM, respectively.

In the case of `O=C(O)CNC(=O)[C@@H]1CCCN1` (H-Pro-Gly-OH), the Ki was determined as 2000 µM in experiment [1] and 13000 µM in experiment [2].

As to `CSCC[C@H](NC=O)C(=O)N[C@@H](C)C(=O)O` (HELM PEPTIDE1{[O=C[*:2]].M.A}$$$$V2.0), the values for the Ki in experiment [1] and in experiment [2] were 10000 µM and 24000 µM, respectively.

For the compound `NCC(=O)CCC(=O)O` [AMINOLEVULINIC ACID], the Ki in experiment [1] came out at 230 µM; in experiment [2] it was 2200 µM.

In the case of `NCCC(=O)N[C@@H](Cc1cnc[nH]1)C(=O)O` [CARNOSINE], the results for the Ki in experiment [1] and in experiment [2] were 66 µM and 8000 µM, respectively.

Consider `NCC(=O)NCC(=O)NCC(=O)O` [GLYCYLGLYCYLGLYCINE], for which the Ki worked out at 160 µM in experiment [1] and 1300 µM in experiment [2].

`CC(C)C[C@H](NC(=O)[C@@H](O)[C@H](N)Cc1ccccc1)C(=O)O` [UBENIMEX]: the Ki was determined as 18 µM in experiment [1] and 1500 µM in experiment [2].
